Test [1] can be described thus: Her2 expression decrease, cell viability multiplex – SKBR3 breast tumor cells, AlphaScreen, ATP viability, primary screen (AID 461;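 active = Her2 level under about 52% in both replicate screens, with viability over 70% of control, limit read from the data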;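 for Her2 level: lower value means less Her2 protein in the cells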;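 for viability: percent of carrier control wells set as 100% viability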). As to conditions: SKBR3 Her2 protein level, 18-24 h, measured here: SKBR3 viability, ATP luminescence, at 10 µM. On the technique in general: In Alpha technology, singlet oxygen from a donor bead excites a nearby acceptor bead.
Test [2] has as its target Receptor tyrosine-protein kinase erbB-2 (Homo sapiens) (UniProt P04626). Described as above. The settings on record: 18-24 h, at 10 µM, stronger effect = lower value.
A short description of test [3]: reduced viability of SK-BR-3 breast cancer cells – cell-based, 24 h, human, pilot screen (AID 572;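 active = viability at or below 10% of carrier control in both of two separate runs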;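 note: compound exposure lasted between 18 and 24 h rather than exactly 24 h; 100% = carrier-treated control wells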). As to conditions: SK-BR-3 viability, CellTiter-Glo luminescence, at 10 µM, stronger effect = lower value. Background: ATP-based viability assays read luminescence as a measure of living cells.
The nature of test [4]: HUVEC growth inhibition – cell-based, human, primary screen (AID 575;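 active = viability at or below 30% in both replicate assays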;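 note: 100% = median of untreated cell wells with 0.1% DMSO on each plate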). As to conditions: HUVEC proliferation, CellTiter-Glo luminescence, 72 h; at 10 µM; stronger effect = lower value. The gist of the method:
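Test system – primary HUVEC, no more than 12 passages · Dosing – one dose, 10 µM final, 0.1% DMSO · Times – 72 h treatment at 37 °C · Measured by – ATP-based CellTiter-Glo luminescent read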

The nature of test [5]: H69AR cell proliferation blockers – human, duplicate replicates, primary screen (AID 580).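 Note: 100% = mean luminescence of untreated wells and 0% = no signal.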 As to conditions: H69AR lung tumor cells viability, ATP luminescence, 72 h; at 10 µM; stronger effect = lower value.
Test [6] is described as follows: MRP1 drug-resistance reversers in H69AR cells – cell-based, doxorubicin co-treatment, pilot screen (AID 601;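 active = viability loss from added drug above about 55%, and viability with drug at most 40%, in both replicates, limit read from the data, passing the limit was not always enough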). As to conditions: CellTiter-Glo, 72 h, at 10 µM; for differential viability (reversal): stronger effect = higher value.
Test [7] is described as follows: yeast transport mutant growth inhibition pilot in 384-well plates, post-Golgi transport modulator project (AID 636; in the data active = inhibition above about 31%). As to conditions: absorbance 615 nm, about 18 h, stronger effect = higher value.
Test [8] is described as follows: growth suppression of yeast trafficking mutant, preliminary HTS, modulators of trafficking downstream of Golgi apparatus project, 1536-format plate, OD 615 nm (AID 637; in the data active = inhibition above about 30%). The settings on record: yeast transport mutant growth, absorbance 615 nm, 18 h; stronger effect = higher value.
The mark [9] stands for this setting: H69AR cells + 2 uM doxorubicin, measured here: viability with 2 uM doxorubicin, stronger effect = lower value.
[10] abbreviates: H69AR cells, compound alone cytotoxicity.

Structures are written as SMILES. The source made the active and inactive calls.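 Rule for the calls, unless noted: active = viability at or under a set limit in both replicates, limit being median viability minus 3 SD (cut at about 48% in these data, passing the limit was not always enough); inconclusive = at or under the limit in just one replicate; inactive = at or above the limit in both replicates.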

The term viability denotes a read-out of living cells in per cent, often relative to untreated cells. One may read the inhibition as the relative decrease from the control value, in per cent.

Sequence of Receptor tyrosine-protein kinase erbB-2 (Homo sapiens) (P04626 whole entry, looked up): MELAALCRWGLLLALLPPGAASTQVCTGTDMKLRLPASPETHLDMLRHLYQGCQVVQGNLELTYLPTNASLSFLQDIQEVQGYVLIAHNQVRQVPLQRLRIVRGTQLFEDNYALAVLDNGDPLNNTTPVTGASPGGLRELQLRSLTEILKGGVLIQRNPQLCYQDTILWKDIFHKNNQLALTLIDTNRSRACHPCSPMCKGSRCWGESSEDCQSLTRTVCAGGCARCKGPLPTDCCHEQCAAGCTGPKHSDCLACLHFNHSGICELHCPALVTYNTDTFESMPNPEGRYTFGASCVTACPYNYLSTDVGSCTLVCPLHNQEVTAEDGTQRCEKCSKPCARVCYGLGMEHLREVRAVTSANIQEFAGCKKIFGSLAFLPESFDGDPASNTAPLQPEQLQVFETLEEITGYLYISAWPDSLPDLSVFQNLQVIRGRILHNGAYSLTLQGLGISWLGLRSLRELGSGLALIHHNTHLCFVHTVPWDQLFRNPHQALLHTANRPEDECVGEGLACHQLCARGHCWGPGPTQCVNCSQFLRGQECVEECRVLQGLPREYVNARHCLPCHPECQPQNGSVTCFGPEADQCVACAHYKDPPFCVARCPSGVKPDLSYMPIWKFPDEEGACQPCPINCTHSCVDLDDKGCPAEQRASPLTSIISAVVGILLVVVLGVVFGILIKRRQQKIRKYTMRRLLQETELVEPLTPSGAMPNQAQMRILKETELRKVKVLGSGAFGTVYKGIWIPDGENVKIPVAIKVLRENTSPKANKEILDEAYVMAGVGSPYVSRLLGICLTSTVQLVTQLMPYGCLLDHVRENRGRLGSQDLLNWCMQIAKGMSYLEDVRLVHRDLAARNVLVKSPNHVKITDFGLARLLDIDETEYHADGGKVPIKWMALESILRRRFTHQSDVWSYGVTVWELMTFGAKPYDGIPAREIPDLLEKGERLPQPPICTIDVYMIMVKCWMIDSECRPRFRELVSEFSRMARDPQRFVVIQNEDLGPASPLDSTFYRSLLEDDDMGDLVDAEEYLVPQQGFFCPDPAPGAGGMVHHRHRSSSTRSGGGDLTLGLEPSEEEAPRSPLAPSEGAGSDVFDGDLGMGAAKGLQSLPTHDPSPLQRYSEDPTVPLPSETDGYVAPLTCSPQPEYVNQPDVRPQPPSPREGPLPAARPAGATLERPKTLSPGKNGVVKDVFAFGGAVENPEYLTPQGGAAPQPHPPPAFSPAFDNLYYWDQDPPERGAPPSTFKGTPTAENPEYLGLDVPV

As to `CCC1(CC)NC(=O)NC1=O`, the viability in test [1] was 110%; in test [3] it was 110% (inactive); in test [4] it was 85% (inactive); in test [5], 105% (inactive); in test [6] (setting [9]) it was 90.1%; in test [6] (setting [10]) it was 105%. Besides, the Her2 level in test [2] was 90% (inactive). In test [6] (H69AR cells + 2 uM doxorubicin), the differential viability (reversal) is 14.9% (inactive). Further, the values for the inhibition in test [7] and in test [8] were -4.74% (inactive) and 3.11% (inactive), respectively.
Turning to `Cc1cccc(Cn2c(=O)n(Cc3ccco3)c(=O)c3ccccc32)c1`, the viability in test [1] is 87%; in test [3], 87% (inactive); in test [4], 100% (inactive); in test [5], 92.5% (inactive); in test [6] (setting [9]) it was 102%; in test [6] (setting [10]), 92.5%. Also, the Her2 level in test [2] was 97.5% (inactive). Moreover, the differential viability (reversal) in test [6] (H69AR cells + 2 uM doxorubicin) is -9.65% (inactive). In addition, the inhibition in test [7] was -2.11% (inactive); in test [8] it was 1.15% (inactive).
With `COc1ccc2cc(C#N)c(SCC(=O)N3CCCC3)nc2c1`, the viability in test [1] was 97%; in test [3], 97% (inactive); in test [4], 90.4% (inactive); in test [5], 70.2% (inactive); in test [6] (setting [9]) it was 75.5%; in test [6] (setting [10]), 70.2%. Further, the Her2 level in test [2] is 81% (inactive). Further, the differential viability (reversal) in test [6] (H69AR cells + 2 uM doxorubicin) is -5.28% (inactive). The inhibition in test [7] is 0.95% (inactive); in test [8] it was -5.08% (inactive).
As to `CC(C)Nc1ncnc2c1cnn2-c1ccccc1`, the viability in test [1] is 95.5%; in test [3], 95.5% (inactive); in test [4] it was 88.3% (inactive); in test [5], 94.7% (inactive); in test [6] (setting [9]), 90.5%; in test [6] (setting [10]), 94.7%. Besides, the Her2 level in test [2] is 104% (inactive). Further, the differential viability (reversal) in test [6] (H69AR cells + 2 uM doxorubicin) was 4.19% (inactive). Also, the inhibition was 0% (inactive) in test [7] and -8.33% (inactive) in test [8].
In the case of `COc1cc(C(=O)N2CCN(C(=O)CC(C)C)CC2)cc(OC)c1OC`, the viability in test [1] is 93.5%; in test [3] it was 93.5% (inactive); in test [4], 101% (inactive); in test [5] it was 91.3% (inactive); in test [6] (setting [9]), 97.9%; in test [6] (setting [10]), 91.3%. Besides, the Her2 level in test [2] is 106% (inactive). Besides, the differential viability (reversal) in test [6] (H69AR cells + 2 uM doxorubicin) was -6.59% (inactive). Further, the inhibition in test [7] is 2.63% (inactive); in test [8], 13.2% (inactive).
For `COC(=O)C1=C(C)n2nnnc2NC1c1ccc(Cl)cc1` (stereo not given), the viability was 92% in test [1]; 92% (inactive) in test [3]; 90.4% (inactive) in test [4]; 95.3% (inactive) in test [5]; 86.8% in test [6] (setting [9]); 95.3% in test [6] (setting [10]). For the same compound, the Her2 level in test [2] was 107% (inactive). In addition, the differential viability (reversal) in test [6] (H69AR cells + 2 uM doxorubicin) is 8.47% (inactive). For the same compound, the inhibition in test [7] was -0.39% (inactive); in test [8], 1.83% (inactive).
As to `CCC1CCCN1Cn1cnc2c([nH]c3ccc(OC)cc32)c1=O` (stereo not given), the viability in test [1] is 104%; in test [3], 104% (inactive); in test [4], 111% (inactive); in test [5], 91.3% (inactive); in test [6] (setting [9]), 89.9%; in test [6] (setting [10]), 91.3%. Further, in test [2], the Her2 level was 90% (inactive). In addition, the differential viability (reversal) in test [6] (H69AR cells + 2 uM doxorubicin) is 1.38% (inactive). For the same compound, the inhibition was -5.6% (inactive) in test [7] and 2.42% (inactive) in test [8].
Take `Cc1ccc(-n2nnnc2SCC(=O)Nc2c(C)n(C)n(-c3ccccc3)c2=O)cc1`: the viability in test [1] is 102%; in test [3], 102% (inactive); in test [4], 105% (inactive); in test [5], 90.8% (inactive); in test [6] (setting [9]) it was 104%; in test [6] (setting [10]), 90.8%. Further, the Her2 level in test [2] is 104% (inactive). Further, in test [6] (H69AR cells + 2 uM doxorubicin), the differential viability (reversal) was -13.5% (inactive). The inhibition in test [7] is 0.8% (inactive); in test [8], 10.8% (inactive).
With `O=C(COc1ccc(Cl)cc1)NCc1nnc(SCC(=O)Nc2ccc3c(c2)OCCO3)o1`, the viability is 102% in test [1]; 102% (inactive) in test [3]; 112% (inactive) in test [4]; 97.3% (inactive) in test [5]; 101% in test [6] (setting [9]); 97.3% in test [6] (setting [10]). Moreover, the Her2 level in test [2] is 122% (inactive). The differential viability (reversal) in test [6] (H69AR cells + 2 uM doxorubicin) is -3.68% (inactive). Also, the inhibition is 2.82% (inactive) in test [7] and -11.7% (inactive) in test [8].
As for `Cc1cc(C)n(-c2nc3ccccc3c(=O)n2OCCOc2ccccc2)n1`, the viability in test [1] is 78%; in test [3], 78% (inactive); in test [4], 97.2% (inactive); in test [5] it was 89.6% (inactive); in test [6] (setting [9]) it was 79.3%; in test [6] (setting [10]), 89.6%. In addition, the Her2 level in test [2] was 93% (inactive). Further, the differential viability (reversal) in test [6] (H69AR cells + 2 uM doxorubicin) is 10.3% (inactive). Further, the inhibition in test [7] was -0.13% (inactive); in test [8] it was -6.07% (inactive).
For `CC(C)OC(=O)CSc1nc2cccnc2n1C1CCCCC1`, the viability is 124% in test [1]; 124% (inactive) in test [3]; 112% (inactive) in test [4]; 95.3% (inactive) in test [5]; 89.4% in test [6] (setting [9]); 95.3% in test [6] (setting [10]). Further, in test [2], the Her2 level was 93.5% (inactive). In addition, the differential viability (reversal) in test [6] (H69AR cells + 2 uM doxorubicin) is 5.92% (inactive). In addition, the inhibition in test [7] was -5.33% (inactive); in test [8] it was 3.44% (inactive).
In the case of `CCOC(=O)C(C)Sc1nc2c(cnn2-c2ccc(C)cc2)c(=O)[nH]1` (stereo not given), the viability is 83% in test [1]; 83% (inactive) in test [3]; 51.8% (inactive) in test [4]; 14.4% (active) in test [5]; 72.6% in test [6] (setting [9]); 14.4% in test [6] (setting [10]). The Her2 level in test [2] was 85.5% (inactive). The differential viability (reversal) in test [6] (H69AR cells + 2 uM doxorubicin) was -58.2% (inactive). The inhibition in test [7] is -2.53% (inactive); in test [8], -11.2% (inactive).
For `CCOC(=O)c1c(NC(=O)CSc2nnc(-c3cccnc3)o2)sc(C)c1C`, the viability was 120% in test [1]; 120% (inactive) in test [3]; 103% (inactive) in test [4]; 99.1% (inactive) in test [5]; 85.1% in test [6] (setting [9]); 99.1% in test [6] (setting [10]). Further, the Her2 level in test [2] was 104% (inactive). In addition, the differential viability (reversal) in test [6] (H69AR cells + 2 uM doxorubicin) is 14% (inactive). Also, the inhibition in test [7] is -4.34% (inactive); in test [8], -8.73% (inactive).
Regarding `O=C1CC(Cc2ccccc2)C(=O)N1CCCn1ccnc1` (stereo not given), the viability was 101% in test [1]; 101% (inactive) in test [3]; 103% (inactive) in test [4]; 92.2% (inactive) in test [5]; 84% in test [6] (setting [9]); 92.2% in test [6] (setting [10]). Also, the Her2 level in test [2] was 102% (inactive). Further, in test [6] (H69AR cells + 2 uM doxorubicin), the differential viability (reversal) is 8.18% (inactive). The inhibition in test [7] was -3.85% (inactive); in test [8], -0.5% (inactive).
Consider `O=C(Nc1ccc2c(c1)OCCO2)C1CCCN(S(=O)(=O)c2cnc[nH]2)C1` (stereo not given), for which the viability is 82.5% in test [1]; 82.5% (inactive) in test [3]; 100% (inactive) in test [4]; 94.7% (inactive) in test [5]; 86.2% in test [6] (setting [9]); 94.7% in test [6] (setting [10]). In addition, the Her2 level in test [2] is 111% (inactive). The differential viability (reversal) in test [6] (H69AR cells + 2 uM doxorubicin) is 8.45% (inactive). Also, the inhibition was -3.2% (inactive) in test [7] and -3.93% (inactive) in test [8].
Turning to `CC(=O)Nc1ccc(S(=O)(=O)n2nc(C)cc2C)cc1`, the viability in test [1] was 105%; in test [3] it was 105% (inactive); in test [4], 111% (inactive); in test [5] it was 105% (inactive); in test [6] (setting [9]) it was 98.9%; in test [6] (setting [10]), 105%. Also, the Her2 level in test [2] is 106% (inactive). Moreover, the differential viability (reversal) in test [6] (H69AR cells + 2 uM doxorubicin) is 5.88% (inactive). The inhibition was -6.45% (inactive) in test [7] and 10.3% (inactive) in test [8].

Values taken from PubChem BioAssay.
